This is an account of results in article PMC4874862 (ACS chemical biology, 2016).

Experiment [1] deals with full-length HIV-1 IN (Human immunodeficiency virus type 1 group M subtype B, UniProt P12497). As to the kind of experiment: DLS analysis of IN multimerization. To be noted: 500 nM BI/D or 3 µM LEDGF/p75 added to 200 nM IN, 30 min. The format is biochemical. Summed up: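 Recombinant full-length HIV-1 IN, E. coli-expressed with His or FLAG tag, at 200 nM in filtered 50 mM HEPES pH 7.4, 2 mM DTT, 2 mM MgCl2, 1 M NaCl. Test compound (500 nM) or LEDGF/p75 (3 µM) was added for 30 min. In a sequential arm, compound was added for 30 min, then LEDGF/p75 for 30 min more. DLS was recorded at 25 °C and particle size distribution calculated.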

For experiment [2], the target named is FLAG-LEDGF/p75 (full length) (UniProt O75475 1-530). As to the kind of experiment: AlphaScreen or HTRF. On the technique in general: In Alpha technology, singlet oxygen from a donor bead excites a nearby acceptor bead.
FLAG-LEDGF/p75 (full length), sequence (O75475 whole entry): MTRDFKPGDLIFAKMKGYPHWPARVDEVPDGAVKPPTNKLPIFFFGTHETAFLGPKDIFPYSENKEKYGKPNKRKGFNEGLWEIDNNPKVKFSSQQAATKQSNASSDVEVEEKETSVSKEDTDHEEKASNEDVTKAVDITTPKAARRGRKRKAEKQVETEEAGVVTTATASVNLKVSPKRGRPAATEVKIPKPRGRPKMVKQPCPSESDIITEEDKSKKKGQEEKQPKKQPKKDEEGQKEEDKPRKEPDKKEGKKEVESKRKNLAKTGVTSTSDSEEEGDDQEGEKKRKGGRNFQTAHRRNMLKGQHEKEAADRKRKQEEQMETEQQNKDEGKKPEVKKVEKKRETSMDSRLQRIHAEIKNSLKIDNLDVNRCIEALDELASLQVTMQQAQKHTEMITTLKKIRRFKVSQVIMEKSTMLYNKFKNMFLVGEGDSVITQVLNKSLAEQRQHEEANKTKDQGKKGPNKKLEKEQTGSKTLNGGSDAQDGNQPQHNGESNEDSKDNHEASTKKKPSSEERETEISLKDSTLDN

For the molecule “LEDGF/p75: cellular chromatin associated protein, cofactor that binds the HIV-1 IN tetramer; recombinant, His or FLAG tagged”, in experiment [1], the “estimated particle diameter (DLS) after addition to IN” value was ~ 11 nM.

B1: 6 × His-HIV-1 IN (wild type full-length HIV-1 integrase) (enzyme)
chain: FLDGIDKAQEEHEKYHSNWRAMASDFNLPPVVAKEIVASCDKCQLKGEAMHGQVDCSPGIWQLDCTHLEGKVILVAVHVASGYIEAEVIPAETGQETAYFLLKLAGRWPVKTVHTDNGSNFTSTTVKAACWWAGIKQEFGIPYNPQSQGVIESMNKELKKIIGQVRDQAEHLKTAVQMAVFIHNFKRKGGIGGYSAGERIVDIIATDIQTKELQKQITKIQNFRVYYRDSRDPVWKGPAKLLWKGEGAVVIQDNSDIKVVPRRKAKIIRDYGKQMAGDDCVASRQDED
As a reminder, the Kd is the concentration at which binding is half-saturated. A high value points to weaker binding. For B1, in experiment [2], the Kd amounted to 3.32 ± 0.31 nM.
